{
  "source": "ChEMBL document CHEMBL4813946",
  "about": "“Discovery of novel 4-azaaryl-N-phenylpyrimidin-2-amine derivatives as potent and selective FLT3 inhibitors for acute myeloid leukaemia with FLT3 mutations” (Eur J Med Chem, 2021)",
  "key": {"U-937 [1]": {"tested_on": "U-937", "assay": "Induction of apoptosis in human U937 cells assessed as late apoptotic cells at 5 x GI50 concentration incubated for 48 hrs by annexin V-FITC staining based flow cytometry (Rvb =9.82 %)", "type": "functional"}, "[2]": {"assay": "Inhibition of FLT3 Y591-V592insVDFREYEYD mutant (unknown origin) incubated for 120 mins by ADP-glo based luminescence assay", "design": "species or system Homo sapiens"}, "[3]": {"target": "Receptor-type tyrosine-protein kinase FLT3 (Homo sapiens, UniProt P36888, R595-E596INSEY)", "sequence (P36888 whole entry, looked up, stated change not applied)": "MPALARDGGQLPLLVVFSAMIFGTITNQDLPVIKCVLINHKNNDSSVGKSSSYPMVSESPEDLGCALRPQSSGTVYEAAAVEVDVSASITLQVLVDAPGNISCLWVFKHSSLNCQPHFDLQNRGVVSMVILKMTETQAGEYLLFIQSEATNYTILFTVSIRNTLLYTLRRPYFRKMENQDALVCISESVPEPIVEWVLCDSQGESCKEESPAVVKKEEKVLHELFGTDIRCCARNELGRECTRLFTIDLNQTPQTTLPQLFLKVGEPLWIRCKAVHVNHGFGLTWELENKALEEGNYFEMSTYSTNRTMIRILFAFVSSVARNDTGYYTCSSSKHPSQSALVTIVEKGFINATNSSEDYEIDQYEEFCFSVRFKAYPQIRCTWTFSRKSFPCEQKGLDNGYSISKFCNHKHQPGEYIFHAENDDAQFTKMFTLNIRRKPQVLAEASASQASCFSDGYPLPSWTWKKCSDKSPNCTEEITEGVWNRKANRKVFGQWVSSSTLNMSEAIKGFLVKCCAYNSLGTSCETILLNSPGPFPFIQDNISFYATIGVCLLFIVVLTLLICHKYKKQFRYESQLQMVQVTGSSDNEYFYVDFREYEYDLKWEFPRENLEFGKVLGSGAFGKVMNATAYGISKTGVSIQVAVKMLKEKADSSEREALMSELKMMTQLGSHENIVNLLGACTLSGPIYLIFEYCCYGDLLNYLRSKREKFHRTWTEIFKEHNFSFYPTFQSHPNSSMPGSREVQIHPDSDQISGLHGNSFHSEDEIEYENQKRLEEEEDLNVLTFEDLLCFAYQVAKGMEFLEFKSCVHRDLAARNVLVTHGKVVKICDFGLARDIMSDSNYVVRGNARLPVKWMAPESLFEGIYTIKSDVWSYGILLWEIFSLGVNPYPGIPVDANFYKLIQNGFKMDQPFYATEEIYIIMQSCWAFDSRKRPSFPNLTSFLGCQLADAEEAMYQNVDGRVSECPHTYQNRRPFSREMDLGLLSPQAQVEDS", "assay": "Inhibition of FLT3 R595_E596insEY mutant (unknown origin) incubated for 120 mins by ADP-glo based luminescence assay"}, "[4]": {"target": "Receptor-type tyrosine-protein kinase FLT3 (Homo sapiens, UniProt P36888, ITD)", "sequence (P36888 whole entry, looked up, stated change not applied)": "as above", "assay": "Inhibition of FLT3 ITD mutant (unknown origin) using Glu/Tyr peptide substrate incubated for 80 mins measured after 40 mins incubation under dark by ADP-glo based luminescence assay"}, "MV4-11 [5]": {"tested_on": "MV4-11", "assay": "Induction of apoptosis in human MV4-11 cells assessed as early apoptotic cells at 1 x GI50 concentration incubated for 48 hrs by annexin V-FITC and propidium iodide staining based flow cytometry (reference value: 1.08 %)", "type": "functional"}, "MV4-11 [6]": {"tested_on": "MV4-11", "assay": "Induction of apoptosis in human MV4-11 cells assessed as early apoptotic cells at 10 x GI50 concentration incubated for 24 hrs by annexin V-FITC and propidium iodide staining based flow cytometry (reference value: 2.12 %)", "type": "functional"}, "MV4-11 [7]": {"tested_on": "MV4-11", "assay": "Induction of apoptosis in human MV4-11 cells assessed as late apoptotic cells at 5 x GI50 concentration incubated for 48 hrs by annexin V-FITC and propidium iodide staining based flow cytometry (reference value: 6.59 %)", "type": "functional"}, "[8]": {"target": "Receptor-type tyrosine-protein kinase FLT3 (Homo sapiens) (UniProt P36888)", "sequence (P36888 whole entry)": "as the sequence (P36888 whole entry, looked up, stated change not applied) above", "assay": "Inhibition of FLT3-mediated signalling pathway in human U-937 cells assessed as inhibition of ERK phosphorylation upto 20 x GI50 concentration incubated for 6 hrs by western blot analysis", "type": "cell-based", "method_in_brief": "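Cells lysed in phosphate lysis buffer with protease inhibitors and protein quantified. Western blots probed phospho and total STAT5, AKT, ERK, S6RP and eIF4E, plus full-length and cleaved PARP and caspase-3, with β-actin as loading control. At least two independent experiments.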"}, "CDK7/Cyclin H/MNAT1": {"target": "CDK7/Cyclin H/MNAT1 (Homo sapiens, UniProt P50613)", "sequence (P51946 whole entry)": "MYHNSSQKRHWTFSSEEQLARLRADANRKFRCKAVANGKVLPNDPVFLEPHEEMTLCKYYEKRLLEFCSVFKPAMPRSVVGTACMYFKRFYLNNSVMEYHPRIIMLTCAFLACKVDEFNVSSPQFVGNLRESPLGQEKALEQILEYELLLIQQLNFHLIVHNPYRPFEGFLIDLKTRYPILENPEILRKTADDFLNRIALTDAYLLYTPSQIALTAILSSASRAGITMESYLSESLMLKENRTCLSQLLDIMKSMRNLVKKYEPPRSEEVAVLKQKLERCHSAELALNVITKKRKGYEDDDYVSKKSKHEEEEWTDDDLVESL", "sequence (P50613 whole entry)": "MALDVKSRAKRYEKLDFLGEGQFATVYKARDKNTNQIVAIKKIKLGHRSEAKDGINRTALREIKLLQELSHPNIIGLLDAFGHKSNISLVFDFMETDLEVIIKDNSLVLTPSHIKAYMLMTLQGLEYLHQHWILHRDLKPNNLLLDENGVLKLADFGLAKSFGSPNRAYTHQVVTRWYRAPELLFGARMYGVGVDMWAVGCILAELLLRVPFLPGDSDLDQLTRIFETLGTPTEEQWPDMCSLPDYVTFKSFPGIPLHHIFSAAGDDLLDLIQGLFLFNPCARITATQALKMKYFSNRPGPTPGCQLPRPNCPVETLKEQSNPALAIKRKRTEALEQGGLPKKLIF", "sequence (P51948 whole entry, further chain)": "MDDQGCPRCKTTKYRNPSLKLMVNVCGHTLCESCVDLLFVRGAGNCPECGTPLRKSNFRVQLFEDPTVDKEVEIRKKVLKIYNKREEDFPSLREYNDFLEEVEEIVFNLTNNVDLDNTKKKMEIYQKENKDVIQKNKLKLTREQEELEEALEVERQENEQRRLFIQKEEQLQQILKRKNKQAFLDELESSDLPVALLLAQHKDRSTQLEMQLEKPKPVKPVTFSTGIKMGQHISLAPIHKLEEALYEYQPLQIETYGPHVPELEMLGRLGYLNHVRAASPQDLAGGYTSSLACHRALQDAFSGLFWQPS", "assay": "Inhibition of CDK7/cyclin H/MAT1 (unknown origin) using HYSPTSPSYSPTSPSYSPTSPSKKKK-O substrate incubated for 120 mins measured after 40 mins incubation under dark by ADP-glo based luminescence assay", "type": "protein-complex assay", "method_in_brief": "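In-house ADP-Glo assay with 2 mM DMSO stocks. Kinases were CDK1/cyclin B at 1 nM, CDK2/cyclin E1 at 10 nM and CDK7/cyclin H/MAT1 at 40 nM. Substrate was histone 1 for CDK1 and CDK2, and a RNA pol II CTD peptide for CDK7. Compound at 8–10 concentrations, 1:3 serial, final DMSO 0.5%. Reactions ran 60–120 min at room temperature, then ADP-Glo reagent 40 min in the dark, then detection reagent 40 min, read by luminescence. Ki was derived from IC50 by Cheng-Prusoff.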"}, "THP-1": {"tested_on": "THP-1", "assay": "Antiproliferative activity against human THP-1 cells harboring wild type FLT3 assessed as reduction in cell viability after 72 hrs by resazurin assay", "type": "functional", "method_in_brief": "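Cells seeded and pre-incubated 24 h at 37 °C, 5% CO2, then given a five-fold dilution series of compound (from 10 mM DMSO stock) in medium, in triplicate. Resazurin added after 72 h exposure, 4 h in dark at 37 °C. Fluorescence read at 570/585 nm, normalised to DMSO vehicle. GI50 by non-linear regression; mean ± SD of at least two replicates.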"}, "U-937 [9]": {"tested_on": "U-937", "assay": "Induction of apoptosis in human U937 cells assessed as early apoptotic cells at 1 x GI50 concentration incubated for 48 hrs by annexin V-FITC staining based flow cytometry (Rvb =2.78 %)", "type": "functional"}, "MV4-11 [10]": {"tested_on": "MV4-11", "assay": "Induction of apoptosis in human MV4-11 cells assessed as late apoptotic cells at 20 x GI50 concentration incubated for 48 hrs by annexin V-FITC and propidium iodide staining based flow cytometry (reference value: […] %)", "type": "functional"}, "MV4-11 [11]": {"tested_on": "MV4-11", "assay": "Induction of apoptosis in human MV4-11 cells assessed as early apoptotic cells at 10 x GI50 concentration incubated for 48 hrs by annexin V-FITC and propidium iodide staining based flow cytometry (reference value: 1.08 %)", "type": "functional"}, "MV4-11 [12]": {"tested_on": "MV4-11", "assay": "Induction of apoptosis in human MV4-11 cells assessed as viable cells at 20 x GI50 concentration incubated for 48 hrs by annexin V-FITC and propidium iodide staining based flow cytometry (reference value: 91.87 %)", "type": "functional"}},
  "note": "Calls of active or inactive are those of the source. No cut-off for these calls is given here.",
  "data": [
    {"smiles": "CC(=O)N1CCN(c2ccc(Nc3nccc(-c4cn(C)c5ncccc45)n3)cc2)CC1", "values": [
      {"measurement": "Activity", "setting": "U-937 [1]", "value": 8.16, "unit": "%"},
      {"measurement": "Ki", "setting": "[2]", "value": 185, "unit": "nM"},
      {"measurement": "Ki", "setting": "[3]", "value": 77, "unit": "nM"},
      {"measurement": "Ki", "setting": "[4]", "value": 2, "unit": "nM"},
      {"measurement": "Activity", "setting": "MV4-11 [5]", "value": 2.99, "unit": "%"},
      {"measurement": "Activity", "setting": "MV4-11 [6]", "value": 2.54, "unit": "%"},
      {"measurement": "Activity", "setting": "MV4-11 [7]", "value": 9.25, "unit": "%"},
      {"measurement": "inhibition", "setting": "[8]", "value": "Active"},
      {"measurement": "Ki", "setting": "CDK7/Cyclin H/MNAT1", "value": "> 5000", "unit": "nM"},
      {"measurement": "GI50", "setting": "THP-1", "value": 7720, "unit": "nM"},
      {"measurement": "Activity", "setting": "U-937 [9]", "value": 2.21, "unit": "%"},
      {"measurement": "Activity", "setting": "MV4-11 [10]", "value": 1.56, "unit": "%"},
      {"measurement": "Activity", "setting": "MV4-11 [11]", "value": 2.72, "unit": "%"},
      {"measurement": "Activity", "setting": "MV4-11 [12]", "value": 64.18, "unit": "%"}
    ]}
  ]
}
